Assay results: ChEMBL document CHEMBL4376814, “Novel cyclin-dependent kinase 9 (CDK9) inhibitor with suppression of cancer stemness activity against non-small-cell lung cancer” (Eur J Med Chem, 2019)

Key:
[1] = system: NCI-H1299; experiment: Induction of apoptosis in human H1299 cells assessed as viable cells at 1 uM after 48 hrs by AnnexinV-FITC/PI staining-based flow cytometric analysis (reference value: 97.1%); assay type: functional; conditions: NCI-H1299, 48 h, read-out: Activity
[2] = system: Discoidin domain-containing receptor 2 (Homo sapiens), Q16832 [UNDEFINED MUTATION]; experiment: Inhibition of recombinant human DDR2 S642A mutant (467 to end residues) at 1 uM using KKSRGDYMTMQIG as substrate measured after 40 mins in presence of [gamma33P]ATP by scintillation counting method relative to control
[3] = biological target: Mast/stem cell growth factor receptor Kit (Homo sapiens) (UniProt P10721); experiment: Inhibition of recombinant human cKit (544 to end residues) at 1 uM using Poly(Glu,Tyr) 4:1 as substrate measured after 40 mins in presence of [gamma33P]ATP by scintillation counting method relative to control
Procedure, shortened: (§1)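 Single-point inhibition at 1 µM was measured in the Eurofins KinaseProfiler panel. Values are the mean of two independent experiments.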

[4] = biological target: cAMP-dependent protein kinase catalytic subunit PRKX (Homo sapiens) (UniProt P51817); experiment: Inhibition of recombinant full-length human PrKX at 1 uM using RRRLSFAEPG as substrate measured after 40 mins in presence of [gamma33P]ATP by scintillation counting method relative to control
[5] = biological target: Inhibitor of nuclear factor kappa-B kinase subunit beta (Homo sapiens) (UniProt O14920); experiment: Inhibition of recombinant full-length human IKKbeta at 1 uM using peptide substrate measured after 40 mins in presence of [gamma33P]ATP by scintillation counting method relative to control
[6] = biological target: Serine/threonine-protein kinase N2 (Homo sapiens) (UniProt Q16513); experiment: Inhibition of human PRK2 (501 to end residues) at 1 uM using AKRRRLSSLRA as substrate measured after 40 mins in presence of [gamma33P]ATP by scintillation counting method relative to control; procedure, shortened: as §1
Sequence of Serine/threonine-protein kinase N2 (Homo sapiens) (Q16513 whole entry, looked up, the tested form may be a part): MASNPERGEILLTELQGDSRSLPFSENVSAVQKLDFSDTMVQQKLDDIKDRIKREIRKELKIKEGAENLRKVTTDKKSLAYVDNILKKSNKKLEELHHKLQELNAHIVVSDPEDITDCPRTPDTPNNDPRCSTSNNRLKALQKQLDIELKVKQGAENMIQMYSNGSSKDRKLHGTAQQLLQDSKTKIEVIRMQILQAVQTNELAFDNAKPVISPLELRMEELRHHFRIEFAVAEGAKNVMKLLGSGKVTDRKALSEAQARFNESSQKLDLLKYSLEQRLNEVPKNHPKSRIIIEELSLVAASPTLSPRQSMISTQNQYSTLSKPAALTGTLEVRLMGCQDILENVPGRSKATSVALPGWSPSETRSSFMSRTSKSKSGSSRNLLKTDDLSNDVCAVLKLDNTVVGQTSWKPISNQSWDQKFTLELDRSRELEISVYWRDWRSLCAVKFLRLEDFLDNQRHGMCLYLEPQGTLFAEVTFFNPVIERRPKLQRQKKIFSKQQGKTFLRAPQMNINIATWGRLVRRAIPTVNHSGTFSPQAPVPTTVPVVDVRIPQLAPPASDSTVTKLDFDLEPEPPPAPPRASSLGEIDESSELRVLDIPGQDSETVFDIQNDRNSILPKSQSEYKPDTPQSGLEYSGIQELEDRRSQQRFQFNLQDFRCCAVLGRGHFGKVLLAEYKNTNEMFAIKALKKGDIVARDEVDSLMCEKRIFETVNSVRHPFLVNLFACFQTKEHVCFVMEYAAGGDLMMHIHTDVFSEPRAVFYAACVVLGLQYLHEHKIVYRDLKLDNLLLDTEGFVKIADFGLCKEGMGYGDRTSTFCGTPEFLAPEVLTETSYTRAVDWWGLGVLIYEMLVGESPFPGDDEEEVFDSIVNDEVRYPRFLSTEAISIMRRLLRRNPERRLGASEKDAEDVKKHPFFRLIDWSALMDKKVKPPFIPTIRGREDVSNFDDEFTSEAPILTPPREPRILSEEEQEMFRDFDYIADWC

[7] = biological target: Homeodomain-interacting protein kinase 1 (Homo sapiens) (UniProt Q86Z02); experiment: Inhibition of recombinant human activated HIPK1 (158 to 555 residues) at 1 uM using myelin basic protein as substrate measured after 40 mins in presence of [gamma33P]ATP by scintillation counting method relative to control
Sequence of Homeodomain-interacting protein kinase 1 (Homo sapiens) (Q86Z02 whole entry, looked up, the tested form may be a part): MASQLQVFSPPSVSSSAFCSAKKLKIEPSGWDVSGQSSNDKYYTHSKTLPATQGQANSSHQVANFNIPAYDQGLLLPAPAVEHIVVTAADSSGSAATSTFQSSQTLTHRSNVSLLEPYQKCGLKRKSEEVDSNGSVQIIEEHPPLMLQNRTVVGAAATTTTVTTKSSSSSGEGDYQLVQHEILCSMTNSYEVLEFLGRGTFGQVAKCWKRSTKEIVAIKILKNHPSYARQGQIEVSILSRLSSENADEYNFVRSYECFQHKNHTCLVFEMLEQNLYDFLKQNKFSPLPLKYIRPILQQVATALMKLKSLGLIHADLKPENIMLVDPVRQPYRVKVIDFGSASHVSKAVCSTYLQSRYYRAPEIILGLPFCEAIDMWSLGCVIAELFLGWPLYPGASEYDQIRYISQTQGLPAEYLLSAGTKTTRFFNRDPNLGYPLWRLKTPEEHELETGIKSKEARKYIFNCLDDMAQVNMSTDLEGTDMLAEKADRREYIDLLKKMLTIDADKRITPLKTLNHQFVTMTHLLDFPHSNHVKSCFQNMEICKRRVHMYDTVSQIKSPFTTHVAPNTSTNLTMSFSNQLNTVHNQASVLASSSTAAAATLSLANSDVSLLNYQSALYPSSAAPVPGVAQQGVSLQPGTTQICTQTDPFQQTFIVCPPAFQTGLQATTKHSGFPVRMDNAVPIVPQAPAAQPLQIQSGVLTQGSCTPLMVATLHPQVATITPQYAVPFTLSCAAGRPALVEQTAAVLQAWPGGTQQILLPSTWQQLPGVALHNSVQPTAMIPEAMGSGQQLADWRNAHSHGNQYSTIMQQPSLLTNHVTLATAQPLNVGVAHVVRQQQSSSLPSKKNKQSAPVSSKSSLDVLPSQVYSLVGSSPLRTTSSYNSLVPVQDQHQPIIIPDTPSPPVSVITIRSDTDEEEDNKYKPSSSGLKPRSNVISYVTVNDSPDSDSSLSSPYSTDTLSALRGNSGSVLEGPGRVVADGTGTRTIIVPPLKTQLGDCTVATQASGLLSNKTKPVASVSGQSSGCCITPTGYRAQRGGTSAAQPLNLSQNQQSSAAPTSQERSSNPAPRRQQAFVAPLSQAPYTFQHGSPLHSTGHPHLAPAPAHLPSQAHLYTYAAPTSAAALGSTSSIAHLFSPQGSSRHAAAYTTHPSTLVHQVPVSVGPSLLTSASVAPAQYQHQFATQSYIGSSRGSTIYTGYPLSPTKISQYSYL

[8] = system: Hepatocyte growth factor receptor (Homo sapiens), P08581 [Y1230D]; experiment: Inhibition of recombinant human MET A1209G/V1290L/Y1248D mutant (974 to end residues) at 1 uM using KKKGQEEEYVFIE as substrate measured after 40 mins in presence of [gamma33P]ATP by scintillation counting method relative to control
[9] = biological target: Bone morphogenetic protein receptor type-2 (Homo sapiens) (UniProt Q13873); experiment: Inhibition of recombinant human BMPR2 (172 to 734 residues) at 1 uM using myelin basic protein as substrate measured after 120 mins in presence of [gamma33P]ATP by scintillation counting method relative to control
[10] = organism: Homo sapiens; experiment: Inhibition of recombinant human ARAF Y301D/Y302D mutant (273 to end residues) at 1 uM using myelin basic protein as substrate measured after 40 mins in presence of [gamma33P]ATP by scintillation counting method relative to control
[11] = biological target: Serine/threonine-protein kinase WNK1 (Homo sapiens) (UniProt Q9H4A3); experiment: Inhibition of recombinant human WNK1 (1 to 491 residues) at 1 uM using MBP as substrate measured after 120 mins in presence of [gamma33P]ATP by scintillation counting method relative to control
Sequence of Serine/threonine-protein kinase WNK1 (Homo sapiens) (Q9H4A3 whole entry, looked up, the tested form may be a part): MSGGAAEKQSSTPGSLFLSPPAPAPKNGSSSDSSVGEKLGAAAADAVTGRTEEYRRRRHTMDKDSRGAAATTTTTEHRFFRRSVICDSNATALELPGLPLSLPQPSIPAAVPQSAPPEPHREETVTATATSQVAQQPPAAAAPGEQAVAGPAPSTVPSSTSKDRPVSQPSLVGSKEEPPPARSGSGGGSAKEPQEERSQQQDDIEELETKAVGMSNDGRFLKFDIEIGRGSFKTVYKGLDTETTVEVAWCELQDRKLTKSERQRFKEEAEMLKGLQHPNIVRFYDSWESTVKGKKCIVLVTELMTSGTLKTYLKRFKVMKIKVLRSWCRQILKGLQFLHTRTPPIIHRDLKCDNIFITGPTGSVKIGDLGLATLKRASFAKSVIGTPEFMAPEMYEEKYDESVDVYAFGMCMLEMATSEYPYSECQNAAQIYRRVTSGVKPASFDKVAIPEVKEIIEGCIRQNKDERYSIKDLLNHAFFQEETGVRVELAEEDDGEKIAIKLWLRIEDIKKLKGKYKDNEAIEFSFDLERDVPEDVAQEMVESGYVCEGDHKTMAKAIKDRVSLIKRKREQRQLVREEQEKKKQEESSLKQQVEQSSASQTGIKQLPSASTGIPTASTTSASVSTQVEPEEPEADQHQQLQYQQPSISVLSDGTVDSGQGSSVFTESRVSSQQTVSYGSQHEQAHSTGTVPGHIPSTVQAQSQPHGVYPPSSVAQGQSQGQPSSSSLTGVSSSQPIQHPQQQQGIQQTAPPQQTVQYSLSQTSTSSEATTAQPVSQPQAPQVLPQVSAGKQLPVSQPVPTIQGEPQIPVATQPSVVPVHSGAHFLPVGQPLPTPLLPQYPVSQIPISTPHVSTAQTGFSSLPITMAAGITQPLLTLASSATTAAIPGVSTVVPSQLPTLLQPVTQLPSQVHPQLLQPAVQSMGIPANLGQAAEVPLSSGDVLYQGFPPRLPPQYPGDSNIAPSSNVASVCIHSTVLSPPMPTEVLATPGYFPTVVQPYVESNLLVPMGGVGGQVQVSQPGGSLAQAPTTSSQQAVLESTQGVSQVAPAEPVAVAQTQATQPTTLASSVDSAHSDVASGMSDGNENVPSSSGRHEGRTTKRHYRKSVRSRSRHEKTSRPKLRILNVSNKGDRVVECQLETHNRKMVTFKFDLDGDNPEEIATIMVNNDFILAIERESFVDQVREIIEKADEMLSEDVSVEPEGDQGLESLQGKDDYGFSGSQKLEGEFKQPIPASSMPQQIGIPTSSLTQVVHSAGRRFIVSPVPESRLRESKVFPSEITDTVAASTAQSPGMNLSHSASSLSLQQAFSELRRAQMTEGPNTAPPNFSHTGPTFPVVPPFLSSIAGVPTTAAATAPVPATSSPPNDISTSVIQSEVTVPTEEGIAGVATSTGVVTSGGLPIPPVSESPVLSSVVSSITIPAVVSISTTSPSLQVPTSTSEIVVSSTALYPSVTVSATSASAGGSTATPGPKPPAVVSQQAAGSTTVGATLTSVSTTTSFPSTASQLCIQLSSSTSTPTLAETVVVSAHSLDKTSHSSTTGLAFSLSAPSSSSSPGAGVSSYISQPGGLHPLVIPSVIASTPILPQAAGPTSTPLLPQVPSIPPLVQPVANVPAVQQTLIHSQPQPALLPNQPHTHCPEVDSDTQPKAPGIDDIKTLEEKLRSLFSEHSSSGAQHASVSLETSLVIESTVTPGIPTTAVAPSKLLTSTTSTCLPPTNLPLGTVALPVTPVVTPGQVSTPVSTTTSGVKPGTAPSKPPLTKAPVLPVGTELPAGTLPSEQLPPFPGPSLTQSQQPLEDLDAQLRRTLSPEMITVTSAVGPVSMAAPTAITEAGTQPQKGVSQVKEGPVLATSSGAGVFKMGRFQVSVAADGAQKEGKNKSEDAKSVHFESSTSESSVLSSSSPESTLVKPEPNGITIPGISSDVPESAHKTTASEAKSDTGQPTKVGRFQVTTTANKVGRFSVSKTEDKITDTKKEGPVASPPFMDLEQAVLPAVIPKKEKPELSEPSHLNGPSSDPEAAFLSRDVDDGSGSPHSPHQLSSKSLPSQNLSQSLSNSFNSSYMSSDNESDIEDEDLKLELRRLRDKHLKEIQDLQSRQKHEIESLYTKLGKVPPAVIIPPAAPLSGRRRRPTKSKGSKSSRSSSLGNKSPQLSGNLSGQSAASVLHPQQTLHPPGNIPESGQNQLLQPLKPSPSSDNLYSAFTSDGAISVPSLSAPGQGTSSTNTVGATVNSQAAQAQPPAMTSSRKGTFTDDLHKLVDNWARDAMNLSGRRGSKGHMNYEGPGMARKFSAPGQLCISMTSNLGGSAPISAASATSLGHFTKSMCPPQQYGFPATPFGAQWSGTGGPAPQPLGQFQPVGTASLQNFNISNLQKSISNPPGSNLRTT

[12] = biological target: Mitogen-activated protein kinase kinase kinase 9 (Homo sapiens) (UniProt P80192); experiment: Inhibition of recombinant human MLK1 (134 to 414 residues) at 1 uM using casein as substrate measured after 40 mins in presence of [gamma33P]ATP by scintillation counting method relative to control
[13] = biological target: Tyrosine-protein kinase FRK (Homo sapiens) (UniProt P42685); experiment: Inhibition of human PTK5 (218 to end residues) at 1 uM using GGEEEEYFELVKKKK as substrate measured after 40 mins in presence of [gamma33P]ATP by scintillation counting method relative to control
Sequence of Tyrosine-protein kinase FRK (Homo sapiens) (P42685 whole entry): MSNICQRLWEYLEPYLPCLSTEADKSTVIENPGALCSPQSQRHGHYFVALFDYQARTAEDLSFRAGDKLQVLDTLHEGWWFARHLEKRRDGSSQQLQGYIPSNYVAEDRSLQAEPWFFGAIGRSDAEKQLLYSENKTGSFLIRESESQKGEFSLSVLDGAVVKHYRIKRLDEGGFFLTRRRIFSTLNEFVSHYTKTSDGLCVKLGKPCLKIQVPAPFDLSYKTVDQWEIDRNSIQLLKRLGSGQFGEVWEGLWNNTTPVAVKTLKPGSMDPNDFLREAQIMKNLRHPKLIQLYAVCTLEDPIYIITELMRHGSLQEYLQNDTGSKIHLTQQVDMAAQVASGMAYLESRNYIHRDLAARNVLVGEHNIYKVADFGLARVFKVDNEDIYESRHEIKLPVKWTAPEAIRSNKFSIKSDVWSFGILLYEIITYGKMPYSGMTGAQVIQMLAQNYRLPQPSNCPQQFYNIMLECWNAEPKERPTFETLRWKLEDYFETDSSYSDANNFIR
Procedure, shortened: (§2)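 Percent inhibition of kinase activity at a single compound concentration, measured by the outsourced Eurofins KinaseProfiler panel. Values are the mean of two independent experiments.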

[14] = biological target: Dual specificity tyrosine-phosphorylation-regulated kinase 3 (Homo sapiens) (UniProt O43781); experiment: Inhibition of recombinant full-length human DYRK3 at 1 uM using RRRFRPASPLRGPPK as substrate measured after 40 mins in presence of [gamma33P]ATP by scintillation counting method relative to control
[15] = system: Hepatocyte growth factor receptor (Homo sapiens), P08581 [M1250T]; experiment: Inhibition of recombinant human MET A1209G/V1290L/M1268T mutant (974 to end residues) at 1 uM using KKKGQEEEYVFIE as substrate measured after 40 mins in presence of [gamma33P]ATP by scintillation counting method relative to control
[16] = biological target: CDC7/Cyclin B1 (Homo sapiens) (UniProt P14635+O00311); experiment: Inhibition of recombinant full-length human CDC7/cyclinB1 at 1 uM using Histone H1 as substrate measured after 120 mins in presence of [gamma33P]ATP by scintillation counting method relative to control; assay type: protein-complex assay
[17] = biological target: Receptor-interacting serine/threonine-protein kinase 1 (Homo sapiens) (UniProt Q13546); experiment: Inhibition of human RIPK1 (8 to 322 residues) at 1 uM using myelin basic protein as substrate measured after 120 mins in presence of [gamma33P]ATP by scintillation counting method relative to control; procedure, shortened: as §2
[18] = biological target: Ephrin type-A receptor 2 (Homo sapiens) (UniProt P29317); experiment: Inhibition of recombinant human EphA2 (596 to 900 residues) at 1 uM using poly(Glu, Tyr) 4:1 as substrate measured after 40 mins in presence of [gamma33P]ATP by scintillation counting method relative to control
[19] = system: Glycogen synthase kinase-3 alpha (Homo sapiens), P49840 [UNDEFINED MUTATION]; experiment: Inhibition of recombinant full-length human GSK3alpha (2 to end residues) S449A mutant at 1 uM using phospho GS2 peptide as substrate measured after 40 mins in presence of [gamma33P]ATP by scintillation counting method relative to control
[20] = biological target: Serine/threonine-protein kinase WNK2 (Homo sapiens) (UniProt Q9Y3S1); experiment: Inhibition of recombinant human WNK2 (166 to 489 residues) at 1 uM using MBP as substrate measured after 40 mins in presence of [gamma33P]ATP by scintillation counting method relative to control
[21] = biological target: CDK4/Cyclin D3 (Homo sapiens) (UniProt P11802+P30281); experiment: Inhibition of recombinant full-length human CDK4/cyclinD3 at 1 uM using Rb fragment as substrate measured after 40 mins in presence of [gamma33P]ATP by scintillation counting method relative to control; assay type: protein-complex assay; procedure, shortened: as §2
[22] = biological target: Tyrosine-protein kinase Yes (Homo sapiens) (UniProt P07947); experiment: Inhibition of recombinant full-length human YES at 1 uM using poly(Glu, Tyr) 4:1 as substrate measured after 40 mins in presence of [gamma33P]ATP by scintillation counting method relative to control

CN(C)C(=O)c1cc2cnc(Nc3ccc(NC(=O)CCCCCCCN=C=S)cc3)nc2n1C1CCCC1
viability at 1 µM [1]: 89.6%
inhibition [2]: 17%
inhibition [3]: 26%
inhibition [4]: -1%
inhibition [5]: -1%
inhibition [6]: 11%
inhibition [7]: 9%
inhibition [8]: 68%
inhibition [9]: 73%
inhibition [10]: -1%
inhibition [11]: 6%
inhibition [12]: 34%
inhibition [13]: 15%
inhibition [14]: 17%
inhibition [15]: 60%
inhibition [16]: 75%
inhibition [17]: 37%
inhibition [18]: 15%
inhibition [19]: 17%
inhibition [20]: 4%
inhibition [21]: 87%
inhibition [22]: 61%
